Values after ≈ are worked out from the molar mass of the structure shown. Active and inactive are the calls of the source.

Usually Papp stands for a coefficient for how fast a substance crosses the barrier. By CC50 is commonly meant the concentration that lowers cell viability or growth by half. What is called EC50 is the concentration needed to bring the measured effect to its halfway point. As usually defined, the half-life is the time needed for the level to fall by half in the phase considered. Low values mean rapid decline, high ones slow decline. As a reminder, the bioavailability is dose-corrected exposure relative to a reference, in per cent.

The nature of series [1]: Thermodynamic aqueous solubility in Dulbecco's phosphate buffered saline using solid sample incubated for 72 hrs under shaking condition by LC-MS/MS analysis. Format: physicochemical. Particulars: read-out: Therm_solubility.
A short description of series [2]: Apparent permeability from basolateral to apical side in human Caco2 cells measured after 20 to 80 mins by LC-MS/MS analysis. In kind it is ADME, cell-based. Particulars: caco-2. (Passage across Caco-2 layers is used to estimate intestinal permeability.)
Series [3] deals with Hepatitis B virus. Kind of series: Binding affinity to HBV dimeric capsid protein C150 mutant expressed in Escherichia coli BL21 (DE3) at 20 uM by Sypro orange staining based RT-PCR analysis.
A short description of series [4]: Intrinsic clearance in mouse liver microsomes assessed as NADPH-dependent metabolism per mg protein at 1 uM in presence of NADPH by LC-MS/MS analysis. Format: ADME, Microsome. On the technique in general: Liver microsomes are vesicles of endoplasmic reticulum, rich in cytochrome P450 enzymes.
Series [5] is described as follows: Stability in Dulbecco's phosphate buffered saline assessed as parent compound remaining at 1 uM after 24 hrs by LC-MS/MS analysis. Format: physicochemical. Particulars: read-out: Stability. An outline of the steps:
(§1)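 Compound, typically 1 μM final, incubated in DPBS at 37 °C in triplicate; samples at 0, 1, 3, 6, 24 h quenched with 3 volumes acetonitrile containing internal standard; parent measured by LC-MS/MS.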

Series [6] is described as follows: Intrinsic clearance in human liver microsomes assessed as glucuronidation per mg protein at 1 uM in presence of UDPGA by LC-MS/MS analysis. Format: ADME, Microsome. An outline of the steps:
(§2)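 Glucuronidation: typically 1 μM compound with 0.5 mg/mL microsomal protein, alamethicin 50 μg/mg protein, 1 mM MgCl2, 5 mM UDPGA in 0.1 M potassium phosphate pH 7.4, 37 °C; timed aliquots quenched in acetonitrile; LC-MS/MS gives CLint (μl/min/mg protein); triplicate; 7-hydroxycoumarin positive control.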

Series [7] is described as follows: Protein binding in mouse plasma at 5 uM incubated for 5 hrs by LC-MS/MS-based equilibrium dialysis method. Format: ADME, cell-free. An outline of the steps: (§3)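 Equilibrium dialysis in duplicate: compound spiked at 5 μM into normal human or mouse plasma, dialyzed against DPBS 5 h at 37 °C; both chambers sampled and quenched in acetonitrile with internal standard; LC-MS/MS gives percent bound.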
For orientation: In equilibrium dialysis only unbound substance equilibrates across the membrane.

The next series concerns HepG2. Kind of series: (§4) Cytotoxicity against human HepG2 cells assessed as reduction in cell viability incubated for 2 days prior to compound washout followed by compound redosing and measured after 2 days by XTT assay. Format: cell-based. As to conditions: hepg2, 48 h.
Series [8] in a line: Protein binding in human plasma at 5 uM incubated for 5 hrs by LC-MS/MS-based equilibrium dialysis method. In kind it is ADME, cell-free. An outline of the steps:
as §3

Series [9] in a line: Half life in mouse plasma at 1 uM by LC-MS/MS analysis. In kind it is ADME, cell-free.
The nature of series [10]: Intrinsic clearance in mouse liver microsomes assessed as glucuronidation per mg protein at 1 uM in presence of UDPGA by LC-MS/MS analysis. In kind it is ADME, Microsome. An outline of the steps: as §2
A short description of series [11]: Intrinsic clearance in human liver microsomes assessed as NADPH-dependent metabolism per mg protein at 1 uM in presence of NADPH by LC-MS/MS analysis. In kind it is ADME, Microsome.
Series [12] in a line: Apparent permeability from apical to basolateral side in human Caco2 cells measured after 20 to 80 mins by LC-MS/MS analysis. Format: ADME, cell-based. Particulars: caco-2.
Series [13] can be described thus: Half life in human plasma at 1 uM by LC-MS/MS analysis. Format: ADME, cell-free.
The subject of series [14] is Hepatitis B virus. Nature of the series: Antiviral activity against HBV infected in human HepAD38 cells assessed as reduction in total DNA production incubated for 2 days prior to compound washout followed by compound redosing and measured after 2 days by dot-blot analysis. In kind it is functional, organism-based. An outline of the steps: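 HepAD38 cells seeded at 3 × 10^4/well in tetracycline medium; next day washed twice with PBS and given tet-free complete medium with 2-fold serial dilutions, 1% final DMSO, replaced with fresh compound medium after 2 days. After 2 more days cells lysed (NP-40), DNA alkali-denatured, dot-blotted, probed with DIG-labelled HBV probe; chemiluminescence densitometry, variable-slope fit; mean ± SD of ≥2 experiments.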

The nature of series [15]: Half life in Dulbecco's phosphate buffered saline at 1 uM by LC-MS/MS analysis. In kind it is physicochemical. An outline of the steps:
as §1

Series [16] is described as follows: Oral bioavailability in CD-1 mouse at 10 mg/kg by LC-MS/MS analysis. In kind it is ADME, organism-based. As to conditions: in vivo; for bioavailability: CD-1, mouse; for F: mouse. An outline of the steps: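 Male CD-1 mice (25–35 g), n = 4 per route; typical doses 2 mg/kg IV and 10 mg/kg PO in DPBS with up to 42% 2-hydroxypropyl-β-cyclodextrin; serial saphenous blood to 24 h (8 points); plasma by LC-MS/MS; non-compartmental analysis; F = (AUCpo/AUCiv)×(Doseiv/Dosepo).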

Series [17] can be described thus: as §4. As to conditions: HepG2 cells. In kind it is cell-based.
In series [18] the test system is Hepatitis B virus. Nature of the series: Disruption of HBV dimeric capsid protein C150 mutant assembly expressed in Escherichia coli BL21 (DE3) assessed as increase in capsid assembly at 20 uM by Sypro orange staining based RT-PCR analysis.
Series [19] has as its system Hepatitis B virus. Kind of series: Disruption of HBV dimeric capsid protein C150 mutant assembly expressed in Escherichia coli BL21 (DE3) assessed as increase in capsid aggregation after 1 hr by uranyl acetate staining based transmission electron microscopic analysis. An outline of the steps:
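Purified C150 dimer (18 μM) in bicarbonate buffer, with compound or 1% DMSO, assembled by adding an equal volume of 100 mM HEPES pH 7.5, 1 M NaCl, 1 h at room temperature. Assemblies adsorbed to glow-discharged carbon-coated copper grids, negatively stained with 2% uranyl acetate and imaged by TEM for aggregates versus DMSO control.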

On to `Cc1c(C(=O)Nc2ccc(F)c(F)c2)sc(N)c1C(N)=O`, for which the solubility thermodynamic at 72 h in series [1] was determined as 11 µM (≈ 3.42 µg/mL). Also, the Papp in series [2] came out at 27.6 ×10⁻⁶ cm/s; in [12], 24.8 ×10⁻⁶ cm/s. In the series on Hepatitis B virus [3], the result was Active. In addition, the “intrinsic clearance per mg protein” value in series [4] stood at 25 µL/min. The remaining at 24 h, 1 µM in series [5] was over 90%. Moreover, the entries for the “intrinsic clearance (CLint)” value in series [6] and in series [10] were under 0.1 µL/min and 5.2 µL/min, respectively. The PPB is listed as 80% in series [7] and 86% in series [8]. In the series with HepG2, the CC50 is over 100 µM. For the same compound, the t1/2 in series [9] and in series [13] was over 24 h each time. In addition, the Microsomal intrinsic clearance in [11] was found to be 3.4 µL/min.
Regarding `Cc1c(C(=O)Nc2ccccc2)sc(N)c1C(N)=O`, in [1], the solubility thermodynamic at 72 h was 19 µM (≈ 5.23 µg/mL). Also, the result with Hepatitis B virus [3] was Active. The “intrinsic clearance per mg protein” value in series [4] turned out to be 18 µL/min. In addition, the remaining at 24 h, 1 µM in series [5] is over 90%. The EC50 with Hepatitis B virus [14] is 3.4 µM. Besides, the “intrinsic clearance (CLint)” value in series [6] is 2 µL/min; in series [10], 4.4 µL/min. The PPB in [7] turned out to be 50%; in [8] it was 86%. This compound came in with a half-life at 1 µM in [15] of over 24 h. Moreover, in the series on HepG2, the CC50 is over 100 µM. The t1/2 in series [9] and in [13] was over 24 h in each case. In series [16], this compound displayed a bioavailability of 31 to 34%. Further, in [11], the Microsomal intrinsic clearance turned out to be 5 µL/min.
Consider `Cc1c(C(=O)Nc2ccc(F)c(C(F)F)c2)sc(N)c1C(N)=O`, for which the solubility thermodynamic at 72 h in series [1] amounted to 9.5 µM (≈ 3.26 µg/mL). The result in the series with Hepatitis B virus [3] was Active. The “intrinsic clearance per mg protein” value in [4] worked out at 22 µL/min. Further, the remaining at 24 h, 1 µM in series [5] was over 90%. Besides, the “intrinsic clearance (CLint)” value was 3.2 µL/min in series [6] and 10 µL/min in [10]. Moreover, the PPB in [7] worked out at 82%; in series [8], 89%. The CC50 in the series with HepG2 was over 100 µM. Also, the t1/2 in series [9] and in [13] was over 24 h in each case. For the same compound, the F in [16] is reported as 25%. The Microsomal intrinsic clearance in series [11] was 5.8 µL/min.
As for `Cc1c(C(=O)Nc2ccc(F)c(Cl)c2)sc(N)c1C(N)=O`, the solubility thermodynamic at 72 h in series [1] was 31 µM (≈ 10.2 µg/mL). Further, the outcome in the series on Hepatitis B virus [3] was Active. Besides, in [4], the “intrinsic clearance per mg protein” value amounted to 28 µL/min. For the same compound, in series [5], the remaining at 24 h, 1 µM was over 90%. Besides, the concentration giving a half-maximal response (EC50) with Hepatitis B virus [14] worked out at 0.31 µM. For the same compound, the “intrinsic clearance (CLint)” value was under 0.1 µL/min in [6] and 1.6 µL/min in series [10]. The PPB in series [7] stood at 90%; in [8] it was 94%. Also, in the series with HepG2, the CC50 is over 100 µM. Also, the t1/2 in series [9] and in series [13] was over 24 h in each case. Besides, in series [11], the Microsomal intrinsic clearance worked out at 7.6 µL/min.
For the compound `Cc1c(C(=O)Nc2ccccc2)sc(N)c1C(N)=S`, in the series on Hepatitis B virus [3], the result was Active. Besides, the EC50 in the series with Hepatitis B virus [14] was over 10 µM. For the same compound, the CC50 at 48 h in series [17] was over 100 µM.
On to `Cc1cc(NC(=O)c2sc(N)c(C(N)=O)c2C)ccc1Br`, for which the outcome with Hepatitis B virus [3] was Active. Besides, the CC50 in the series on HepG2 was 107 µM. In [16], this compound registered a bioavailability of 46%.
As for `Cc1c(C(=O)Nc2ccc(F)c(C#N)c2)sc(N)c1C(N)=O`, the solubility thermodynamic at 72 h in series [1] is 6.7 µM (≈ 2.13 µg/mL). Further, the result in the series with Hepatitis B virus [3] was Active. Besides, the “intrinsic clearance per mg protein” value in series [4] was found to be 4.2 µL/min. In addition, the remaining at 24 h, 1 µM in series [5] is over 90%. In addition, the “intrinsic clearance (CLint)” value in [6] stood at 0.1 µL/min; in series [10], 2 µL/min. Moreover, the figures for the PPB in series [7] and in [8] were 69% and 80%, respectively. Also, the CC50 with HepG2 was over 100 µM. The t1/2 in series [9] and in series [13] was over 24 h each time. In addition, the Microsomal intrinsic clearance in [11] stood at 2.4 µL/min.
As for `Cc1cc(NC(=O)c2sc(N)c(C(N)=O)c2C)ccc1F`, the solubility thermodynamic at 72 h in series [1] was found to be 31 µM (≈ 9.53 µg/mL). For the same compound, the Papp is 26.9 ×10⁻⁶ cm/s in series [2] and 18.6 ×10⁻⁶ cm/s in [12]. The outcome in the series with Hepatitis B virus [18], with Hepatitis B virus [19] and in the series on Hepatitis B virus [3] was Active. Moreover, the “intrinsic clearance per mg protein” value in series [4] is 92 µL/min. The remaining at 24 h, 1 µM in series [5] is over 90%. For the same compound, the “intrinsic clearance (CLint)” value in [6] is under 0.1 µL/min; in series [10] it was 5.2 µL/min. The PPB in series [7] stood at 82%; in series [8] it was 91%. Moreover, the CC50 in the series on HepG2 was over 100 µM. In addition, the t1/2 in series [9] and in series [13] was over 24 h in each case. Also, the F in [16] is 11%. Moreover, the Microsomal intrinsic clearance in [11] turned out to be 14 µL/min.

(Values after ChEMBL document CHEMBL4411305, “5-Aminothiophene-2,4-dicarboxamide analogues as hepatitis B virus capsid assembly effectors” (Eur J Med Chem, 2019).)
